Columns and labels:
HepG2 [1] = test: Antiproliferative activity against human HepG2 cells; assay type: functional, cell-based
Method in brief: (§1)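 Cells from the Institute of Cell Biology, CAS (Shanghai), grown in RPMI-1640 with 10% FBS and 100 U/mL penicillin-streptomycin at 37 °C under 5% CO2. Cells were exposed to compounds for 48 h, and viability was read by MTT (or MTS). IC50, the concentration giving 50% inhibition, was calculated by the Logit method. Data are representative of 3 independent experiments.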

K562 [2] = test: Antiproliferative activity against human K562 cells; assay type: functional, cell-based; method in brief: as §1
[3] = Partition coefficient, log P of the compound; assay type: physicochemical; conditions: octanol/water
K562 [4] = test: Antiproliferative activity against human K562 cells after 48 hrs by MTT assay; assay type: functional, cell-based; conditions: K562, 48 h; method in brief: as §1
A549 = test: Antiproliferative activity against human A549 cells after 48 hrs by MTT assay; assay type: functional, cell-based; conditions: A549, 48 h; method in brief: as §1
HepG2 [5] = test: Antiproliferative activity against human HepG2 cells after 48 hrs by MTT assay; assay type: functional, cell-based; conditions: HepG2, 48 h; method in brief: as §1
HepG2 [6] = test: Antiproliferative activity against human HepG2 cells after 72 hrs by MTT assay; assay type: functional, cell-based; conditions: HepG2, 72 h
HCT-116 = test: Antiproliferative activity against human HCT116 cells after 72 hrs by MTT assay; assay type: functional, cell-based; conditions: HCT-116, 72 h
NCI-H1975 = test: Antiproliferative activity against human NCI-H1975 cells after 72 hrs by MTT assay; assay type: functional, cell-based; conditions: NCI-H1975, 72 h

SMILES | logP [3] | also measured
C=CCc1cc(CN2CCSCC2)c(O)c(-c2cc(CC=C)c(O)c(CN3CCSCC3)c2)c1 | 5.03 | IC50 (HepG2 [1]): > 40 µM; IC50 (K562 [2]): > 40 µM
CCCc1ccc(O)c(-c2ccc(O)c(CCC)c2)c1 | 5.97 | IC50 (K562 [4]): 18.2 µM; IC50 (A549): 30.4 µM; IC50 (HepG2 [5]): 30.8 µM
C/C=C/c1ccc(O)c(-c2cc(/C=C/C)ccc2O)c1 | 5.36 | –
CCCc1ccc(O)c(-c2ccc3c(c2)CC(C)O3)c1 (centres undefined) | 5.13 | IC50 (K562 [4]): 72.9 µM; IC50 (A549): 96.1 µM; IC50 (HepG2 [5]): 122 µM
CCCc1ccc(O)c(-c2ccc3oc(C)cc3c2)c1 | 5.27 | IC50 (K562 [4]): 73.9 µM; IC50 (A549): 61.9 µM; IC50 (HepG2 [5]): 88.3 µM
CCCc1cc(C)c(O)c(-c2cc(C)c(O)c(CCC)c2)c1 | 6.51 | IC50 (K562 [4]): 26.2 µM; IC50 (A549): 29.2 µM; IC50 (HepG2 [5]): 34.5 µM
C=CCc1cc(C(C)(C)c2ccc(O)c(CC=C)c2)ccc1O | 5.8 | –
COc1ccc(-c2cc(/C=C/C=O)ccc2O)cc1/C=C/C=O | 4.34 | –
C=CCc1cc(CN2CCOCC2)c(O)c(-c2cc(CC=C)c(O)c(CN3CCOCC3)c2)c1 | 3.95 | IC50 (HepG2 [1]): > 40 µM; IC50 (K562 [2]): > 40 µM
O=Cc1ccc(O)c(-c2ccc(O)c(CC3CO3)c2)c1 (centres undefined) | 3.16 | IC50 (HepG2 [6]): > 40 µM; IC50 (HCT-116): > 40 µM; IC50 (NCI-H1975): > 40 µM
C=CCc1cc(-c2cc(CC=C)c(O)c([N+](=O)[O-])c2)c(O)c([N+](=O)[O-])c1 | 4.57 | IC50 (K562 [4]): > 128 µM; IC50 (A549): > 128 µM; IC50 (HepG2 [5]): > 128 µM
C=CCc1cc(/C=C2\SC(=O)NC2=O)c(O)c(-c2cc(/C=C3\SC(=O)NC3=O)c(O)c(CC=C)c2)c1 | 3.74 | –
C=CCc1ccc(OCC)c(-c2ccc(O)c(CC=C)c2)c1 | 5.66 | –
C=CCc1cc(CN2CCC(N)CC2)c(O)c(-c2cc(CC=C)c(O)c(CN3CCC(N)CC3)c2)c1 | 2.79 | IC50 (HepG2 [1]): 17 µM; IC50 (K562 [2]): 9.1 µM
C=CCc1ccc(O)c(-c2ccc3oc(C)cc3c2)c1 | 4.79 | IC50 (K562 [4]): 67.9 µM; IC50 (A549): 71.5 µM; IC50 (HepG2 [5]): 107 µM
C=CCc1cc(C(=C(Cl)Cl)c2ccc(O)c(CC=C)c2)ccc1O | 6.17 | –

SMILES | logP [3] | also measured
C=CCc1cc(CN2CCC(O)CC2)c(O)c(-c2cc(CC=C)c(O)c(CN3CCC(O)CC3)c2)c1 | 2.31 | IC50 (HepG2 [1]): > 40 µM; IC50 (K562 [2]): 25.5 µM
C=CCc1cc(-c2ccc3c(c2)OCCO3)ccc1OC | 4.05 | –
OCC(O)Cc1ccc(O)c(-c2ccc(O)c(CC(O)CO)c2)c1 (centres undefined) | 1.16 | IC50 (K562 [4]): > 128 µM; IC50 (A549): > 128 µM; IC50 (HepG2 [5]): > 128 µM
C=CCc1ccc(O)c(-c2ccc3c(c2)CC(C)O3)c1 (centres undefined) | 4.65 | IC50 (K562 [4]): 126 µM; IC50 (A549): 116 µM; IC50 (HepG2 [5]): 126 µM
C=CCc1cc(CO)c(O)c(-c2cc(CO)c(O)c(CC=C)c2)c1 | 3.33 | –
C=CCc1cc(N=O)c(O)c(-c2cc(CC=C)c(O)c(N=O)c2)c1 | 4.45 | IC50 (K562 [4]): > 128 µM; IC50 (A549): > 128 µM; IC50 (HepG2 [5]): > 128 µM
C=CCc1ccc(O)c(-c2ccc(OCC)c(CC=C)c2)c1 | 5.45 | –
C=CCc1ccc(OC)c(-c2cc(CC=C)ccc2OC)c1 | 5.35 | –
C=CCc1cc(C=O)c(OC)c(-c2ccc(OC)c(CC=C)c2)c1 | 5.07 | –
CCCc1ccc(O)c(-c2cc(CCC)ccc2O)c1 | 5.76 | –
C=CCc1cc(CN2CCN(C)CC2)c(O)c(-c2cc(CC=C)c(O)c(CN3CCN(C)CC3)c2)c1 | 4.04 | IC50 (HepG2 [1]): > 40 µM; IC50 (K562 [2]): > 40 µM
C=CCc1cc(CN(C)C)c(O)c(-c2cc(CC=C)c(O)c(CN(C)C)c2)c1 | 4.26 | IC50 (K562 [4]): 31.6 µM; IC50 (A549): 60.8 µM; IC50 (HepG2 [5]): 47.5 µM
Oc1ccccc1-c1ccccc1O | 3.2 | –
C=CCc1cc(NC(=O)CCl)c(O)c(-c2cc(CC=C)c(O)c(NC(=O)CCl)c2)c1 | 4.22 | IC50 (K562 [4]): 21.6 µM; IC50 (A549): 29.3 µM; IC50 (HepG2 [5]): 19.1 µM
C=CCc1cc(C=O)c(OCC)c(-c2ccc(OCC)c(CC=C)c2)c1 | 5.82 | –
C=CCc1cc(/C=N/O)c(O)c(-c2cc(/C=N/O)c(O)c(CC=C)c2)c1 | 5.49 | –

More lines, main results first:

logP [3] | SMILES | also measured
3.08 | C=CCc1ccc(O)c(-c2ccc(O)c(CC(O)CO)c2)c1 (centres undefined) | IC50 (K562 [4]): 100 µM; IC50 (A549): 90.4 µM; IC50 (HepG2 [5]): 25.3 µM
3.76 | C=CCc1cc(O)c(O)c(-c2cc(CC=C)cc(O)c2O)c1 | –
4.77 | C=CCc1ccc(O)c(-c2cccc(CC=C)c2O)c1 | –
4.75 | C=CCc1cccc(-c2cccc(CC=C)c2O)c1O | –
4.27 | C=CCc1cc(CO)c(O)c(-c2ccc(O)c(CC=C)c2)c1 | –
5.23 | C=CCc1ccc(O)c(-c2cc(/C=C(\C#N)C(=O)OCC)c(O)c(CC=C)c2)c1 | –
6.47 | C=CCc1cc(/C=N\c2ccccc2)c(O)c(-c2ccc(O)c(CC=C)c2)c1 | –
5.81 | C=CCc1cc(Br)c(O)c(-c2ccc(OC)c(CC=C)c2)c1 | –
6.43 | C=CCc1ccc(O)c(-c2cc(CC=C)c(O)c(C(C)(C)C)c2)c1 | IC50 (K562 [4]): 32.5 µM; IC50 (A549): 25.7 µM; IC50 (HepG2 [5]): 31.1 µM
7.61 | C=CCc1cc(-c2ccc(OC)c(CC=C)c2)c(O)c(-c2ccc(OC)c(CC=C)c2)c1 | –
4.98 | C=CCc1cc(-c2cccc(CC=C)c2O)ccc1O | –
6.97 | C=CCc1cc(C2(c3ccc(O)c(CC=C)c3)CCCCC2)ccc1O | –
5.21 | C=CCc1cc(-c2ccc(O)c(CC=C)c2)ccc1O | –
7.22 | C=CCc1cc(/C=N\CCCCCC)c(O)c(-c2ccc(O)c(CC=C)c2)c1 | –
3.98 | C=CCc1cc(-c2ccc3c(c2)OCCO3)ccc1O | –
4.36 | C=CCc1cc(-c2ccc3c(c2)OCO3)ccc1O | –
7.76 | C=CCc1cc(/C=N/Nc2ccccc2)c(O)c(-c2ccc(O)c(CC=C)c2)c1 | –
5.05 | C=CCc1cc(-c2cccc(CC=C)c2O)ccc1OC | –
4.82 | C=CCc1ccc(Oc2cc(CC=C)ccc2O)cc1 [ISOMAGNOLOL] | –
5 | C=CCc1cc(C=O)c(OC)c(-c2ccc(O)c(CC=C)c2)c1 | –

logP [3] | SMILES | also measured
4.8 | C=CCc1ccc(O)c(-c2cc(CC=C)ccc2O)c1 [MAGNOLOL] | –
4.48 | C=CCc1cc(/C=C2\SC(=O)NC2=O)c(O)c(-c2ccc(O)c(CC=C)c2)c1 | –
5.28 | C=CCc1cc(-c2ccc(OC)c(CC=C)c2)ccc1O | –
5.14 | C=CCc1ccc(O)c(-c2cc(/C=N/O)c(O)c(CC=C)c2)c1 | –
4.78 | C=CCc1ccc(O)c(-c2cc(CC=C)c3oncc3c2)c1 | –
5.07 | C=CCc1ccc(O)c(-c2ccc(OC)c(CC=C)c2)c1 [METHYLHONOKIOL] | –
6.74 | C=CCc1cc(/C(CC)=C(\CC)c2ccc(O)c(CC=C)c2)ccc1O | –
3.57 | C=CCc1cc(/C=N/CCN)c(O)c(-c2ccc(O)c(CC=C)c2)c1 | –
4.27 | C=CCc1ccc(O)c(-c2cc(/C=C3\SC(=O)NC3=O)c(O)c(CC=C)c2)c1 | –
5.35 | C=CCc1ccc(OC)c(-c2ccc(OC)c(CC=C)c2)c1 | –
5.54 | C=CCc1cc(/C=N\c2ccc(N)cc2)c(O)c(-c2ccc(O)c(CC=C)c2)c1 | –
5.38 | C=CCc1cc(Cc2ccc(O)c(CC=C)c2)ccc1O | –
3.09 | C=CCc1cc(NC(C)=O)c(O)c(-c2cc(CC=C)c(O)c(NC(C)=O)c2)c1 | IC50 (K562 [4]): > 128 µM; IC50 (A549): > 128 µM; IC50 (HepG2 [5]): > 128 µM
5.35 | C=CCc1cc(/C=N/O)c(O)c(-c2ccc(O)c(CC=C)c2)c1 | –
5.41 | C=CCc1cc(C(c2ccc(O)c(CC=C)c2)c2ccccn2)ccc1O | –
3.62 | C=CCc1cc(N)c(O)c(-c2cc(N)c(O)c(CC=C)c2)c1 | IC50 (K562 [4]): > 128 µM; IC50 (A549): > 128 µM; IC50 (HepG2 [5]): > 128 µM
6.67 | C=CCc1cc(/C=N\C2CCCCC2)c(O)c(-c2ccc(O)c(CC=C)c2)c1 | –
5.28 | C=CCc1ccc(OC)c(-c2ccc(O)c(CC=C)c2)c1 | –
5.44 | C=CCc1cc(/C=C(\C#N)C(=O)OCC)c(O)c(-c2ccc(O)c(CC=C)c2)c1 | –
